Active and inactive are the calls of the source. No cut-off for these calls is given here.

Assay [1] has as its system Hs 683. Briefly: Inhibition of spheroid forming capacity of human Hs683 cells assessed as decrease in volume of multicellular tumor spheroids at 5 to 10 uM treated for 24 hrs measured after 96 hrs by bright field microscopic method. The assay is classed as functional, cell-based. In short, it runs like this:
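Spheroids formed from 1 × 10^3 cells in 25 μL. Cells were pretreated 24 h with compound then left untreated 96 h, or untreated spheroids were cultured 96 h with compound. Surface measured from bright-field images; volume in voxels from 3D plots after image segmentation. Mean ± SD of three independent experiments.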

The target of assay [2] is T1, NAD-dependent protein deacetylase sirtuin-1 (Homo sapiens) (UniProt Q96EB6).
T1 sequence (whole entry): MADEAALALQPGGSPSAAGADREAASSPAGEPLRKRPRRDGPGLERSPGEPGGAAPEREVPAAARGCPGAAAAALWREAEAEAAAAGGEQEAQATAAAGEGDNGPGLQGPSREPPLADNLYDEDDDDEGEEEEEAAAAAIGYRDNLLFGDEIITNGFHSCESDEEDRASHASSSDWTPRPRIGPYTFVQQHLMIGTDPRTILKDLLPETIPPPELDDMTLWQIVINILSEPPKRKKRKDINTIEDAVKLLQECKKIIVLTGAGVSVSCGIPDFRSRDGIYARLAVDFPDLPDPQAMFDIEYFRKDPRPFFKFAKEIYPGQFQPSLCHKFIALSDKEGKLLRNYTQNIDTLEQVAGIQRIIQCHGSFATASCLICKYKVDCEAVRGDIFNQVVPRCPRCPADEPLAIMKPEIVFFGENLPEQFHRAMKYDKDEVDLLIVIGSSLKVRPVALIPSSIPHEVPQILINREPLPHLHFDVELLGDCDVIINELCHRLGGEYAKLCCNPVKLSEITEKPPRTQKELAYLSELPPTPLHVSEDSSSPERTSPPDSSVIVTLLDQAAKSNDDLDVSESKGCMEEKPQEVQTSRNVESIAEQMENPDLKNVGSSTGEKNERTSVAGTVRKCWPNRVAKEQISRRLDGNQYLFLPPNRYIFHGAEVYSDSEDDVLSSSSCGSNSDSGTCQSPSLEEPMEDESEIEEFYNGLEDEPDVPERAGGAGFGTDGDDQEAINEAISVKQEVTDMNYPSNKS
Briefly: Inhibition of SIRT1 in human U373 cells assessed as increase of histone H4 acetylation after 8 hrs by Western blotting method. The assay is classed as cell-based. Background: Immunoblotting shows a protein as a band on a membrane.

Assay [3] is described as follows: Potency index, ratio of sirtinol IC50 to test compound IC50 for human U373 cells. It is filed as functional, U-373MG ATCC.
Assay [4] has as its system Hs 683. Briefly: Cell cycle arrest in human Hs683 cells assessed as accumulation at G1 phase at IC50 after 24 to 48 hrs by propidium iodide staining-based flow cytometry. The assay is classed as functional. In short, it runs like this: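 Cells were exposed to compound at the IC50 for each line from the 72 h MTT assay, or to a reference HDAC inhibitor at 2 μM. Cell cycle distribution was analyzed after 24 and 48 h. Results are mean ± SD of three independent experiments, with p values against control cells.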
(In general: Flow cytometry measures light scatter and fluorescence of single cells or particles in a stream.)

Assay [5] has as its target T1, NAD-dependent protein deacetylase sirtuin-1 (Homo sapiens). Briefly: Inhibition of SIRT1 in human Hs683 cells assessed as increase of histone H4 acetylation at 10 to 25 after 8 to 24 hrs by Western blotting method. It is filed as cell-based.
The test system of assay [6] is Hs 683. As to the kind of experiment: Potency index, ratio of EX-527 IC50 to test compound IC50 for human Hs683 cells. The assay is classed as functional.
Assay [7] concerns Hs 683. Briefly: Antiproliferative activity against human Hs683 cells after 72 hrs by MTT assay. It is filed as functional, cell-based. Particulars: Hs 683, 72 h. In short, it runs like this: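 MTT assay: cells in RPMI 1640 with 10% heat-inactivated FCS at 37 °C and 5% CO2 were seeded 24 h before treatment. They were exposed 72 h to compound at 0.01–100 μM, with DMSO as solvent.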

The target of assay [8] is T1, NAD-dependent protein deacetylase sirtuin-1 (Homo sapiens). Briefly: Inhibition of SIRT1 in human U373 cells assessed as increase of histone H4 acetylation at 1 uM after 8 hrs by Western blotting method relative to control. The assay is classed as cell-based.

As to `CC(C)(C)OC(=O)Nc1ccc2c(c1)C(NC(=O)Nc1cccc(C#N)c1)CC(C)(C)O2` (stereo not drawn), the inhibition entry (in the assay on Hs 683 [1]; in assay [5]) was “Active” throughout. For the same molecule, the inhibition entry in assay [2] was “Dose-dependent effect”. The entries for the “Ratio IC50” value (in assay [3]; in the assay on Hs 683 [6]) were 6 and 20, respectively. In addition, the outcome in the assay with Hs 683 [4] was Active. In the assay on Hs 683 [7], this molecule displayed an IC50 of 4 to 5.8 µM. Further, the fold change (FC) in assay [8] came to 1.1.

A word on the IC50: it is the concentration that gives 50% inhibition. A higher IC50 goes with weaker potency in that assay.

Source of the values: ChEMBL document CHEMBL4052637, “Discovery and Characterization of R/S-N-3-Cyanophenyl-N'-(6-tert-butoxycarbonylamino-3,4-dihydro-2,2-dimethyl-2H-1-benzopyran-4-yl)urea, a New Histone Deacetylase Class III Inhibitor Exerting Antiproliferative Activity against Cancer Cell Lines” (J Med Chem, 2017).
